What was measured:
NCI-H1299 [1] = test: Antiproliferative activity against human NCI-H1299 cells assessed as inhibition of cell growth at 0.1 uM after 72 hrs by MTT assay relative to control; format: functional; conditions: NCI-H1299, 72 h, read-out: GI
Summary of the method: (§1)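 Cells in RPMI 1640 are seeded at 4,000 cells/well and held 24 h at 37 °C, 5% CO2. Medium is replaced with compound-containing medium (DMSO ≤0.25%) for 72 h at 37 °C. MTT read-out by absorbance at 570 nm. Quadruplicate wells, repeated three times; values are means of three independent experiments.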

NCI-H1299 [2] = test: Antiproliferative activity against human NCI-H1299 cells assessed as inhibition of cell growth at 1 uM after 72 hrs by MTT assay relative to control; format: functional; conditions: NCI-H1299, 72 h, read-out: GI; summary of the method: as §1
NCI-H1299 [3] = test: Antiproliferative activity against human NCI-H1299 cells assessed as inhibition of cell growth at 10 uM after 72 hrs by MTT assay relative to control; format: functional; conditions: NCI-H1299, 72 h, read-out: GI; summary of the method: as §1
NCI-H1299 [4] = test: Antiproliferative activity against human NCI-H1299 cells after 72 hrs by MTT assay; format: functional, cell-based; conditions: NCI-H1299, 72 h; summary of the method: as §1
MCF7 = test: Antiproliferative activity against human MCF7 cells after 72 hrs by MTT assay; format: functional, cell-based; conditions: MCF7, 72 h; summary of the method: as §1
A549 = test: Antiproliferative activity against human A549 cells after 72 hrs by MTT assay; format: functional, cell-based; conditions: A549, 72 h; summary of the method: as §1
[5] = target: Heat shock protein HSP 90-alpha (Homo sapiens, UniProt P07900); test: Inhibition of FITC-geldanamycin binding to recombinant human full-length C-terminal His-tagged HSP90alpha […] (1 to 732 residues) expressed in Escherichia coli after 1 hr by fluorescence polarization assay

SMILES	inhibition of growth at 0.1 µM (NCI-H1299 [1]) [%]	inhibition of growth at 1 µM (NCI-H1299 [2]) [%]	inhibition of growth at 10 µM (NCI-H1299 [3]) [%]	IC50 (NCI-H1299 [4]) [µM]	IC50 (MCF7) [µM]	IC50 (A549) [µM]	IC50 [5] [µM]
CC(C)c1cc(C(=O)N2Cc3ccc(CN4CCN(C)CC4)cc3C2)c(O)cc1O [ONALESPIB]	94.8	96.8	95.7	0.37	0.29	0.44	0.02
COc1ccc(CC(=O)c2ccc3c(c2OC)C=CC(C)(C)O3)cc1	3.6	7.3	10.6				
COc1ccc(CC(=O)c2ccc3c(c2OC)CCC(C)(C)O3)cc1OC	7.2	12.4	49.3	12.6	7.86	7.2	0.15
COc1ccc(C(C)C(=O)c2ccc3c(c2OC)C=CC(C)(C)O3)cc1 (stereo not drawn)	7.1	10.8	13.3				
COc1ccc(CC(=O)c2ccc3c(c2O)C=CC(C)(C)O3)cc1OC	4.8	8.2	45.3				
COc1cc2c(cc1OC)[C@@H]1C(=O)c3ccc4c(c3O[C@@H]1CO2)C=CC(C)(C)O4 [DEGUELIN]	9.9	28.5	65.3	5.67	8.17	6.05	1.63
COc1cc(CC(=O)c2ccc3c(c2OC)C=CC(C)(C)O3)cc(OC)c1OC	9.6	27.4	58.3	7.2	5.08	6.15	0.63
CC1(C)C=Cc2c(ccc(C(=O)Cc3ccc(Cl)c(Cl)c3)c2O)O1	8.3	9.1	11.5				
COc1cc(CC(=O)c2ccc3c(c2OC)CCC(C)(C)O3)cc(OC)c1OC	11	30.6	67.5	5.72	5.22	5.33	0.28
COc1ccc(CC(=O)c2ccc3c(c2OC)C=CC(C)(C)O3)cc1OC	5.1	10.7	47.3	11.8	6.88	6	0.09
COc1cc(/C=C/C(=O)c2ccc3c(c2O)C=CC(C)(C)O3)cc(OC)c1OC	3.8	8.7	12.3				
COc1ccc(/C=C/c2ccc3c(c2OC)C=CC(C)(C)O3)cc1OC	5.2	8.6	14.4				
COc1ccc(OC)c(CC(=O)c2ccc3c(c2OC)C=CC(C)(C)O3)c1	4.7	10.4	38.2				
COc1cc(CC(=O)c2ccc3c(c2O)C=CC(C)(C)O3)cc(OC)c1OC	9.7	19.7	49	12	11.2	13.1	0.43
COc1ccc(/C=C/C(=O)c2ccc3c(c2O)C=CC(C)(C)O3)cc1OC	5.3	6.4	10.7				
COc1ccc(C(Cc2ccccc2)C(=O)c2ccc3c(c2OCc2ccccc2)C=CC(C)(C)O3)cc1OC (stereo not drawn)	2.1	2.5	9.9				
COc1cc(CC(=O)c2ccc3c(c2OC)C=CC(C)(C)O3)cc(OC)c1	7.1	10.2	40.1				
COc1ccc(CC(O)c2ccc3c(c2OC)C=CC(C)(C)O3)cc1OC (stereo not drawn)	6.5	10.8	19.8				
COc1c(C(=O)Cc2ccccc2)ccc2c1C=CC(C)(C)O2	5.6	9.3	11.3				
COc1c(C(=O)C(C)c2ccccc2)ccc2c1C=CC(C)(C)O2 (stereo not drawn)	4.5	6.5	15.5				
COc1ccc(CC(=O)c2ccc3c(c2O)C=CC(C)(C)O3)cc1	6.1	7.1	16.1				
CC1(C)C=Cc2c(ccc(C(=O)Cc3ccccc3)c2O)O1	3.9	7.8	15.1				
COc1ccc(CC(=O)c2ccc3c(c2OC(C)=O)C=CC(C)(C)O3)cc1OC	4.1	6.2	19.5				
COc1ccc(CCC(=O)c2ccc3c(c2O)C=CC(C)(C)O3)cc1OC	3.6	8.5	30.1				
COc1c(C(=O)Cc2ccc3c(c2)OCCO3)ccc2c1C=CC(C)(C)O2	3.5	6.5	28.1				
